ChEMBL document CHEMBL1131436, “Repaglinide and related hypoglycemic benzoic acid derivatives” (1998)
Several values for one entry are separate records, joined by “and”; a condition that tells them apart may be missing. Equal entries are not always repeated.

Key:
Rattus norvegicus [1] = experiment: Maximum % decrease of blood glucose (deltaBG) was observed within 4 hour after administration orally at 5 mg/kg dose to fasted adult female rats versus a control group; format: functional; details: route oral
Procedure, shortened: (§1)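 Female Wistar rats (Chbb THOM, SPF, 200-220 g), fasted 24 h, dosed orally by gavage as suspension in 1.5% Tylose methylcellulose (10 mL/kg). Whole blood from retrobulbar plexus under light halothane, deproteinized with 0.33 M HClO4; glucose by hexokinase/G6PDH, hourly up to 4 h. % decrease vs control group (N = 7), Student's t-test, P ≤ 0.05.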

Rattus norvegicus [2] = experiment: Maximum % decrease of blood glucose (deltaBG) was observed within 4 hour after administration orally at 0.1 mg/kg dose to fasted adult female rats versus a control group; format: functional; details: route oral; procedure, shortened: as §1
Rattus norvegicus [3] = experiment: Maximum % decrease of blood glucose (deltaBG) was observed within 4 hour after administration orally at 0.5 mg/kg dose to fasted adult female rats versus a control group; format: functional; details: route oral; procedure, shortened: as §1
Rattus norvegicus [4] = experiment: Maximum % decrease of blood glucose (deltaBG) was observed within 3 hour after administration orally at 0.1 mg/kg dose to fasted adult female rats versus a control group; format: functional; details: route oral; procedure, shortened: as §1
Rattus norvegicus [5] = experiment: Maximum % decrease of blood glucose (deltaBG) was observed within 1 hour after administration orally at 0.5 mg/kg dose to fasted adult female rats versus a control group; format: functional; details: route oral; procedure, shortened: as §1
Rattus norvegicus [6] = experiment: Maximum % decrease of blood glucose (deltaBG) was observed within 1 hour after administration orally at 0.1 mg/kg dose to fasted adult female rats versus a control group; format: functional; details: route oral; procedure, shortened: as §1
Rattus norvegicus [7] = experiment: Maximum % decrease of blood glucose (deltaBG) was observed within 2 hour after administration orally at 0.1 mg/kg dose to fasted adult female rats versus a control group; format: functional; details: route oral; procedure, shortened: as §1
Rattus norvegicus [8] = experiment: Maximum % decrease of blood glucose (deltaBG) was observed within 2 hour after administration orally at 0.5 mg/kg dose to fasted adult female rats versus a control group; format: functional; details: route oral; procedure, shortened: as §1
Rattus norvegicus [9] = experiment: Maximum % decrease of blood glucose (deltaBG) was observed within 3 hour after administration orally at 0.5 mg/kg dose to fasted adult female rats versus a control group; format: functional; details: route oral; procedure, shortened: as §1
Rattus norvegicus [10] = experiment: Maximum % decrease of blood glucose (deltaBG) was observed within 4 hour after administration orally at 100 mg/kg dose to fasted adult female rats versus a control group; NS =' not significant'; format: functional, organism-based; design: dose 100 mg/kg; procedure, shortened: as §1
Rattus norvegicus [11] = experiment: Maximum % decrease of blood glucose (deltaBG) was observed within 4 hour after administration orally at 10 mg/kg dose to fasted adult female rats versus a control group; NS =' not significant'; format: functional, organism-based; design: dose 10 mg/kg; procedure, shortened: as §1
Rattus norvegicus [12] = experiment: Maximum % decrease of blood glucose (deltaBG) was observed within 4 hour after administration orally at 25 mg/kg dose to fasted adult female rats versus a control group; format: functional; details: route oral; procedure, shortened: as §1
Rattus norvegicus [13] = experiment: Maximum % decrease of blood glucose (deltaBG) was observed within 4 hour after administration orally at 1 mg/kg dose to fasted adult female rats versus a control group; NS =' not significant'; format: functional, organism-based; design: dose 1 mg/kg; procedure, shortened: as §1
Rattus norvegicus [14] = experiment: Maximum % decrease of blood glucose (deltaBG) was observed within 4 hour after administration orally at 10 mg/kg dose to fasted adult female rats versus a control group; format: functional; details: route oral; procedure, shortened: as §1
Rattus norvegicus [15] = experiment: Half-maximal effective dose was measured on rat blood glucose after administrating at 4 hr; format: functional; details: Rattus norvegicus, Blood, 4 h; read-out: ED50
Procedure, shortened: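 Adult fasted female Wistar rats (Chbb THOM, SPF, 200-220 g), food withdrawn 24 h; oral gavage of suspension in 1.5% Tylose (methylcellulose), 10 mL/kg. Retrobulbar blood under light halothane; glucose by hexokinase/G6PDH after HClO4 deproteinization, hourly to 4 h. ED50 from fit of glucose vs dose, y = b + [a × k/(k + x^nH)], Hill coefficient nH.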

Rattus norvegicus [16] = experiment: Maximum % decrease of blood glucose (deltaBG) was observed within 4 hour after administration orally at 0.3 mg/kg dose to fasted adult female rats versus a control group; format: functional; details: route oral; procedure, shortened: as §1
Rattus norvegicus [17] = experiment: Maximum % decrease of blood glucose (deltaBG) was observed within 0.5 hour after administration orally at 0.1 mg/kg dose to fasted adult female rats versus a control group; format: functional; details: route oral
Rattus norvegicus [18] = experiment: Maximum % decrease of blood glucose (deltaBG) was observed within 4 hour after administration orally at 50 mg/kg dose to fasted adult female rats versus a control group; format: functional; details: route oral; procedure, shortened: as §1
Rattus norvegicus [19] = experiment: Maximum % decrease of blood glucose (deltaBG) was observed within 4 hour after administration orally at 0.6 mg/kg dose to fasted adult female rats versus a control group; format: functional; details: route oral; procedure, shortened: as §1
Rattus norvegicus [20] = experiment: Maximum % decrease of blood glucose (deltaBG) was observed within 4 hour after administration orally at 0.4 mg/kg dose to fasted adult female rats versus a control group; format: functional; details: route oral; procedure, shortened: as §1
Rattus norvegicus [21] = experiment: Maximum % decrease of blood glucose (deltaBG) was observed within 4 hour after administration orally at 1 mg/kg dose to fasted adult female rats versus a control group; format: functional; details: route oral, 1 mg/kg; procedure, shortened: as §1
Rattus norvegicus [22] = experiment: Maximum % decrease of blood glucose (deltaBG) was observed within 4 hour after administration orally at 0.25 mg/kg dose to fasted adult female rats versus a control group; format: functional; details: route oral
Procedure, shortened: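 Adult female Wistar rats (Chbb THOM, SPF; 200-220 g) fasted 24 h, N=7 per group. Compound suspended in 1.5% methylcellulose (Tylose) and dosed by oral gavage at 10 mL/kg. Retrobulbar blood was drawn under light halothane hourly for up to 4 h. Glucose was read by hexokinase/G6PDH after HClO4 deproteinisation. Value is the maximum % fall versus vehicle controls; Student's t-test, P ≤ 0.05.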

CC(C(=O)NCc1ccc(C(=O)O)cc1)c1ccccc1N1CCCCC1 (stereo unspecified)
Delta BG (Rattus norvegicus [1]): -32%

CCCC(NC(=O)Cc1ccc(C(=O)O)c(OCC)c1)c1ccccc1N1CCCCC1 (stereo unspecified)
Delta BG (Rattus norvegicus [2]; 0.1 mg/kg): -32% and -18%
Delta BG (Rattus norvegicus [3]): -35%
Delta BG (Rattus norvegicus [4]): -25%
Delta BG (Rattus norvegicus [5]): -43%
Delta BG (Rattus norvegicus [6]): -32%
Delta BG (Rattus norvegicus [7]): -30%
Delta BG (Rattus norvegicus [8]): -36%
Delta BG (Rattus norvegicus [9]): -34%

O=C(NCCc1ccccc1)c1cc(Cl)ccc1N1CCCCCCCC1
Delta BG (Rattus norvegicus [10]): Not significant

CC(C)(NC(=O)Cc1ccc(C(=O)O)cc1)c1cc(Cl)ccc1N1CCCCC1
Delta BG (Rattus norvegicus [11]): Not significant

CC(NC(=O)Cc1ccc(C(=O)O)cc1)c1cccc(N2CCCCC2)c1 (stereo unspecified)
Delta BG (Rattus norvegicus [12]): -15%

CC(NC(=O)Cc1ccc(S(=O)(=O)NC(=O)NC2CCCCC2)cc1)c1ccccc1N1CCCCC1 (stereo unspecified)
Delta BG (Rattus norvegicus [13]): Not significant
Delta BG (Rattus norvegicus [1]): -42%

CC(NC(=O)Cc1ccc(C(=O)O)cc1)c1cc(Cl)ccc1N1CCCCC1 (stereo unspecified)
Delta BG (Rattus norvegicus [1]): -18%
Delta BG (Rattus norvegicus [14]): -36%

CCC1=C(C)CN(C(=O)NCCc2ccc(S(=O)(=O)NC(=O)N[C@H]3CC[C@H](C)CC3)cc2)C1=O [GLIMEPIRIDE]
ED50 (Rattus norvegicus [15]): 0.182 mg/kg
Delta BG (Rattus norvegicus [2]): -18%
Delta BG (Rattus norvegicus [4]): -14%
Delta BG (Rattus norvegicus [16]): -35%
Delta BG (Rattus norvegicus [6]): -17%
Delta BG (Rattus norvegicus [7]): -18%
Delta BG (Rattus norvegicus [17]): -8%

CCCC(NC(=O)Cc1ccccc1)c1ccccc1N1CCCCC1 (stereo unspecified)
Delta BG (Rattus norvegicus [18]): -10%

CC(NC(=O)Cc1cccc(C(=O)O)c1)c1ccccc1N1CCCCC1 (stereo unspecified)
Delta BG (Rattus norvegicus [12]): -12%

O=C(Cc1ccc(C(=O)O)cc1)NC(c1ccccc1)c1ccccc1N1CCCCC1 (stereo unspecified)
ED50 (Rattus norvegicus [15]): 0.38 mg/kg
Delta BG (Rattus norvegicus [19]): -36%
Delta BG (Rattus norvegicus [20]): -23%

CN(C)c1ccc(Cl)cc1C(=O)NCCc1ccc(C(=O)O)cc1
Delta BG (Rattus norvegicus [12]): -28%

CC(NC(=O)Cc1ccc(S(N)(=O)=O)cc1)c1ccccc1N1CCCCC1 (stereo unspecified)
Delta BG (Rattus norvegicus [11]): Not significant

O=C(O)c1ccc(CCNC(=O)c2cc(Cl)ccc2N2CCCCCCCC2)cc1
ED50 (Rattus norvegicus [15]): 0.38 mg/kg
Delta BG (Rattus norvegicus [21]): -40% and -39%
Delta BG (Rattus norvegicus [3]): -33%
Delta BG (Rattus norvegicus [22]): -13% and -18%

O=C(Cc1ccc(C(=O)O)cc1)N[C@@H](c1ccccc1)c1ccccc1N1CCCCC1
Delta BG (Rattus norvegicus [20]): -33%

CCN(CC)c1ccc(Cl)cc1C(=O)NCCc1ccc(C(=O)O)cc1
Delta BG (Rattus norvegicus [12]): -35%
